# Screening data deposited in PubChem by several laboratories.
# PfM18AAP inh-1 = blocks P. falciparum M18 aspartyl aminopeptidase; recombinant PfM18AAP, H-Glu-NHMec fluorogenic cleavage; inhibition, % at 7.35 µM; hit rate 1.2% among 290,000; AID 1822;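 active = inhibition above the campaign mean inhibition over all tested compounds plus 3 SD, cut at about 28% in these data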;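 also: 0% = plate median of test compound wells and 100% = 2 mM ZnCl2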
# TNF necrop inh = inhibitors of TNF-alpha induced necroptosis in Jurkat FADD-/- cells | hit rate 0.068% among 220,000 | activation (protection from cell death), % at 10 µM | Jurkat FADD-/- TNF necroptosis rescue, ATP luminescence, 24 h; 0 = TNF only, 100 = no-TNF cells | AID 463075;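 active = activation, meaning protection from cell death, of at least 50% relative to plate controls; inactive = activation below 50%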;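 also: necroptosis triggered by 40 ng/mL TNF-alpha added together with compound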
# L929 necroptosis = blocks zVAD induced death of L929 cells. L929 zVAD necroptosis rescue, ATP luminescence, 24 h; with zVAD 60 µM. viability rescue, % at 10 µM. hit rate 0.38% among 220,000;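 active = activation, scaled between plate controls, above about 75%, limit read from the data; inactive = activation under that limit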;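 also: 0% = zVAD with DMSO and 100% = DMSO alone without zVAD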
# Lipid droplet = modulators of hepatic lipid droplet formation; AML12 mouse hepatocytes, oleate lipid droplets, BODIPY imaging; inhibition, % at 6.5 µM; hit rate 0.4% among 240,000; AID 1656;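 active = lipid droplet intensity inhibited by at least 50%, with more than 500 cells counted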
#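 material = mouse AML12 hepatocyte cell line, fixed after treatment | also added = 100 µM oleic acid challenge | doses = compound at 6.5 µM only | schedule = overnight exposure | technique = Image-based BODIPY and DAPI two-channel analysis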
# RBBP9 inh = human RBBP9 hydrolase inhibition; inhibition, % at 7.94 µM; AID 1515; O75884; hit rate 0.2% among 220,000; recombinant RBBP9, FP-Rh probe fluorescence polarization;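 active = inhibition above the campaign mean of all tested compounds plus 3 SD, cut at about 14% in these data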;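 also: plate controls were DMSO wells with RBBP9 for no effect and wells lacking RBBP9 protein for full effect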
#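 Measured by – fluorescence polarization · Test system – RBBP9 protein · Input – 2.5 µM RBBP9 dispensing solution, before mixing · Measure – percent inhibition from mP, scaled between DMSO and no-protein wells · Benchmarks – DMSO-treated enzyme wells and wells lacking RBBP9 · Times – preincubation 30 min plus labeling 45 min at 25 °C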
# TbHK1 inh = T. brucei hexokinase 1 inhibition. recombinant TbHK1, G6PDH-coupled NADH A340. inhibition, % at 10 µM. AID 1430. hit rate 0.11% among 220,000;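 active = inhibition of 50% or more in the single-dose primary screen; inactive = inhibition below 50%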
# PfM18AAP inh-2 = confirmation of Plasmodium falciparum M18 aspartyl aminopeptidase inhibitors; hit rate 28% among 2,400; recombinant PfM18AAP, H-Glu-NHMec fluorogenic cleavage; shares compounds with PfM18AAP inh-1; inhibition, % at 7.35 µM; AID 2170;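 active = mean inhibition over replicate wells above the hit cutoff set for the earlier primary screen, cut at about 29% in these data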;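 also: 0% = median of test compound wells and 100% = 2 mM ZnCl2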
# CTSL1 confirm = counter-screen for PFM18AAP inhibitors: confirmation of human cathepsin L inhibitors; shares compounds with PfM18AAP inh-1; purified cathepsin L1, Z-Leu-Arg-MCA fluorescence; inhibition, % at 5.96 µM; 2,400 tested, under 10 active; AID 2178;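 active = average inhibition across replicates above the hit cutoff set in the earlier primary screen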;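 also: 0% = median of test compound wells and 100% = Z-Phe-Ala-diazomethylketone 1 µM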
# Target sequence (P07711 whole entry, looked up): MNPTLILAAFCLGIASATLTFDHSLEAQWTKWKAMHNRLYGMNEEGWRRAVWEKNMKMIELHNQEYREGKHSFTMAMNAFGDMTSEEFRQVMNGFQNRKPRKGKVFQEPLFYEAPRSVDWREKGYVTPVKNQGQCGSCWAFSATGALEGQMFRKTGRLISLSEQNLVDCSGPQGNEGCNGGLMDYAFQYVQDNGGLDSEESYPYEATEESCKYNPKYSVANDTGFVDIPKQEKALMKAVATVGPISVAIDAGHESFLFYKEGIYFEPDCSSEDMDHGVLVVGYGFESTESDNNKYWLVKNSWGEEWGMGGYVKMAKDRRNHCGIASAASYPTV
# An asterisk follows results filed as active; . = not tested or not shown. This is a sample that favours compounds with a hit; in the whole collection about 2% have one here.
SMILES,PfM18AAP inh-1,TNF necrop inh,L929 necroptosis,Lipid droplet,RBBP9 inh,TbHK1 inh,PfM18AAP inh-2,CTSL1 confirm
CC(=O)Nc1ccc(-n2cc(-c3ccccc3)[nH]c2=S)cc1,64*,2,0,-2,-12,-2,58*,2
CC(=O)N1c2ccc(S(=O)(=O)NCC3CCC(C(=O)NC4CCCCC4)CC3)cc2CC1C (stereo unspecified),1,.,.,-6,.,.,.,.
COC(=O)CN(n1cnnc1)S(=O)(=O)c1ccc(C)cc1,84*,0,0,3,-5,-1,79*,-13
Oc1cc2c(cc1CN1CCc3ccccc3C1)OCO2,37*,.,.,7,.,.,12,-6
CCC(C)NC(=O)C1CCN(S(=O)(=O)c2ccc3[nH]c(=O)ccc3c2)CC1 (stereo unspecified),36*,.,.,2,.,.,-56,-1
CC(C)C1Cc2c(sc3c2c(=O)n(-c2ccccc2)c2n[nH]c(=S)n32)CO1 (stereo unspecified),-1,0,1,-1,-12,-5,.,.
O=C(NCc1ccco1)C1CCCN1C(=O)Nc1ccccc1Cl (stereo unspecified),-4,0,0,0,-8,1,.,.
O=C(NNC(=S)Nc1ccccc1)Nc1ccccc1,53*,0,1,20,3,0,18,-6
CC(C)CSc1nnc2c3ccccc3n(C)c2n1,-1,.,.,-6,.,.,.,.
O=C(CNC(=O)c1ccc(Br)cc1)NCC(=O)OCC(=O)c1ccc([N+](=O)[O-])cc1,38*,-6,.,5,-2,10,-15,-4
Cc1[nH]n(-c2ccc(F)cc2)c(=O)c1/C=N/c1sc2c(c1C#N)CCCC2,34*,-1,1,.,-4,-19,-56,3
COc1ccc(OC(C)C(=O)N(C)Cc2nc(-c3cccc(C)c3)no2)cc1 (stereo unspecified),-2,.,.,-10,.,.,.,.
CNC(=S)/N=C(/Nc1ccccc1)c1ccccc1,44*,-1,-1,-2,-6,-5,-28,0
Fc1ccccc1/C=N/n1cnnc1,14,-1,0,0,-3,6,.,.
O=C1CN(S(=O)(=O)c2ccc([N+](=O)[O-])cc2)CC(=O)N1,2,.,.,3,.,.,.,.
CCCc1cc2nnc(SCC(=O)N(C)C3CCCCC3)n2c(N)n1,-2,.,.,-1,.,.,.,.
O/N=C/c1cccnc1Sc1ccccc1,-11,2,2,4,-6,0,.,.
O=C(Nc1ccc(S(=O)(=O)Nc2nccs2)cc1)C1CCCCC1,2,1,5,.,2,3,.,.
CN(C)c1ccc(N/C=C/C(=O)C(C)(C)C)cc1,22,0,-1,-1,4,-18,.,.
COc1ccc(S(=O)(=O)Oc2ccccc2C(=S)N2CCOCC2)cc1,45*,.,.,-23,.,.,-13,4
Cc1cc(/C=N/Nc2ccc([N+](=O)[O-])cn2)c(C)n1-c1ccc(C(=O)O)cc1,50*,2,69,14,4,-4,-24,-2
O=C(COC(=O)C12CC3CC(CC(Br)(C3)C1)C2)N1CCOCC1,0,0,1,18,6,-1,.,.
COc1ccc(C(=O)NNC(=O)Nc2ccc(C)cc2)cc1,45*,-1,1,0,-9,0,25,3
COC(=O)c1sccc1-n1cccc1C(=O)C(=O)N1CC(C)OC(C)C1 (stereo unspecified),-1,0,0,7,1,19,.,.
Cc1ccc(-n2sc3ccccc3c2=O)cc1,66*,-7,0,-2,37*,66*,76*,6
CCOC(=O)NC1(NCC(C)C)Oc2ccccc2O1,66*,-11,-1,-10,3,-9,34*,1
Cc1cc(C)nc(N/N=C/c2cn[nH]c2-c2ccc(F)cc2)n1,1,4,0,-1,-6,-21,.,.
CCc1nnc(N/N=C/c2ccccc2Cl)n1N,39*,-5,0,.,-1,-6,-53,0
Fc1ccccc1/C=N/n1cc(-c2ccccc2)[nH]c1=S,46*,-2,-1,5,-11,-14,41*,0
